Screening data (PubChem)
Hits are enriched below; roughly 1.9% of the tested compounds scored in any of these assays.
aSyn 5UTR inh – MLPCN primary screen, SNCA 5' untranslated region. inhibition, % (tested at 7.5 µM). hit rate 0.82% among 300,000. alpha-synuclein 5'UTR reporter, inhibitor activity; in the data active means inhibition above about 60%;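 further: H4 neuroglioblastoma cells stably carrying SNCA 5'UTR luciferase fusion; 0% = DMSO wells and 100% = positive control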
697 NFkB inh – inhibitors of PMA/ionomycin-induced NF-kB reporter, 697 cells, primary screen, B-cell NF-kB inhibitor project, cell-based, luminescence, uHTS | 697 B-cell NF-kB luciferase reporter, 16 h | inhibition, % at 4 µM | hit rate 0.33% among 330,000 | AID 435022, 2010; in the data active means inhibition above about 35%
APP transl inh – inhibitors of APP translation via 5'UTR reporter, primary screen, APP 5'UTR luciferase, SH-SY5Y cells. hit rate 0.82% among 190,000. AID 1285, 2008. SH-SY5Y APP 5'UTR-luciferase reporter, luminescence. inhibition, % at 2 µM;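 active means inhibition above a set limit, derived from the sample mean plus 3 SD, cut at about 45% in these data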
H9c2 TAG inh – inhibitors of triacylglycerol accumulation, primary screen, cell-based, uHTS, fluorescence, H9c2; H9c2 cells, Nile Red lipid (TAG) fluorescence; cells loaded with 200 µM oleic acid; inhibition, % at 12.5 µM; hit rate 0.66% among 230,000; AID 651582, 2012;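 active means pattern-corrected inhibition of lipid staining of at least 50% with the nuclear-stain viability signal not falling by more than 50%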;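 further: 0% = DMSO wells and 100% = triacsin C control wells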
Jurkat NFkB inh – inhibitors of induced NF-kB luciferase reporter, primary screen, TCR NF-kB activation inhibitor project, cell-based, luminescence, uHTS; Jurkat, PMA/ionomycin-induced NF-kB luciferase reporter; inhibition, % at 4 µM; hit rate 0.53% among 330,000; AID 435003, 2010; in the data active means inhibition above about 50%
Lipid droplet – inhibitors of hepatocyte lipid droplet formation, primary screen, imaging, high-throughput imaging, BODIPY stain. AID 1656, 2009. hit rate 0.4% among 240,000. AML12 mouse hepatocytes, oleate lipid droplets. inhibition, % at 6.5 µM;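 active means lipid droplet intensity inhibited by at least 50%, with more than 500 cells counted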
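Assay system: AML12 mouse liver cells | Compound: 6.5 µM single-point dosing | Schedule: Overnight exposure | Technique: Fluorescence imaging, 20x objective, two fields per well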
* = called active by the depositor; . = not tested or not shown.

SMILES	aSyn 5UTR inh	697 NFkB inh	APP transl inh	H9c2 TAG inh	Jurkat NFkB inh	Lipid droplet
CCOc1ccc(S(=O)(=O)N2CCN(c3ccccc3F)CC2)c2cccnc12	18	-42	2	.	-12	.
CCc1ccccc1OCC(=O)Nc1nc(-c2cccnc2)cs1	70*	-16	6	-7	-12	32
COc1ccc(-c2c(NC(=O)c3ccco3)oc3c(C)cccc3c2=O)cc1OC	-50	-1	.	.	-7	3
Cc1nc(C(F)(F)F)ccc1C(=O)N1CCC1(C)C(=O)NCc1cccs1 (stereo unspecified)	.	.	.	-9	.	.
O=C(OCCN1C(=O)c2cccc3c(N4CCOCC4)ccc(c23)C1=O)c1cc(Cl)cc(Cl)c1	.	.	88*	.	.	2
CC1CC(=O)C(C(C2=C(O)CC(C)CC2=O)c2ccccc2)=C(O)C1 (stereo unspecified)	.	.	.	21	.	.
O=C(NNC(=S)Nc1ccc(Cl)c(Cl)c1)c1ccccn1	68*	20	31	-1	-1	13
O=C1C2C3C=CC(CO)(O3)C2C(=O)N1c1ccccc1-c1ccccc1 (stereo unspecified)	.	-1	70*	.	16	.
O=C(Nc1ccc2oc(-c3cccnc3)nc2c1)c1ccc([N+](=O)[O-])o1	-97	.	60*	75*	.	5
CCCN(CCC)S(=O)(=O)c1ccc(C(=O)Nc2nnc(-c3cccc(OC)c3)o2)cc1	70*	-64	21	7	-13	6
CN(C)c1ccc(N2CN=C3SCC(=O)N3C2)cc1	-14	-18	-136	-3	-30	.
O=C1CN(C(=O)COC(=O)c2ccc(Cl)c(S(=O)(=O)N3CCCCC3)c2)c2ccccc2N1	.	-7	.	8	12	.
Cn1c(=O)c2ncn(CC(=O)Nc3cccc(-c4nc5ccccc5s4)c3)c2n(C)c1=O	.	-133	-65	.	-24	.
NC(=S)N=Nc1c(O)n(CCCl)c2ccccc12	1	21	-4	.	1	1
CO/N=C/c1ccc(OC)c(Oc2nc(OC)cc(OC)n2)c1	8	14	66*	-17	34	12
Cc1nc2scc(-c3ccccc3)c2c(=O)n1N=C1C=CC(=O)C=C1	-19	-9	80*	.	14	-20
CC(C)OC(=O)N(C)C[C@@H]1OCc2cnnn2CCCC(=O)N([C@H](C)CO)C[C@@H]1C	.	.	.	-14	.	.
O=C(O)c1ccc(N/N=C/c2ccc(-c3cccc(Cl)c3)o2)cc1	-114	-195	.	84*	-80	40
CCn1c(SCC(=O)N(C)c2c(N)n(Cc3ccccc3)c(=O)[nH]c2=O)nnc1-c1cccs1	.	.	.	0	.	.
COc1ccc(OCC(=O)NNC(=O)c2cccc(S(=O)(=O)N(C)C)c2)cc1	7	-19	50*	.	-6	-27
COc1ccc(CNCCC(c2ccc(OC(C)C)cc2)c2ccccc2OC)cc1 (stereo unspecified)	134*	-6	.	.	12	2
O=C1c2cccc3c([N+](=O)[O-])ccc(c23)C(=O)N1c1ccccn1	-38	-106	81*	31	34	.
COC(=O)C(Cc1ccccc1)NC(=S)NC(=O)c1ccccc1 (stereo unspecified)	5	-10	13	-8	-8	0
CCOC(=O)CCCCCC(=O)Nc1ccc2c(c1)C(=O)N([C@H](C)CO)C[C@H](C)[C@@H](CN(C)C(=O)Nc1ccccc1)OCCCC[C@@H](C)O2	.	.	.	-17	.	.
COc1ccccc1N1CCN(c2ccc(-c3ccccc3)nn2)CC1	79*	-174	90*	.	-22	-1
O=[N+]([O-])c1ccccc1N/N=C/c1c[nH]c2ccccc12	-105	-148	-173	82*	-102	.
COc1ccc(N=C2S/C(=C\c3ccc(C)o3)C(=O)N2CC(C)C)cc1	-12	5	89*	.	-4	8
COc1cc(/C=C2\SC(=S)N(CCC(=O)Nc3ccc(O)cc3)C2=O)cc(OC)c1OC	-15	-19	.	.	-1	-18
CC(C)C1C(C#N)=C(N)Oc2n[nH]c(-c3ccc4ccccc4c3)c21 (stereo unspecified)	-1	-93	55*	.	36	-2
COCCN(Cc1cc2cc(C)ccc2n2nnnc12)C(=S)Nc1cccc(C)c1	30	-4	6	17	6	5
